In ChEMBL document CHEMBL1140737, “Discovery of novel agonists and antagonists of the free fatty acid receptor 1 (FFAR1) using virtual screening” (J Med Chem, 2008):
Activity calls are given as the source filed them. The rule behind the calls is not given here.

Columns and labels:
[1] = target: T1, Free fatty acid receptor 1 (Homo sapiens, UniProt O14842); experiment: Antagonist activity at FFAR1 expressed in HEK-EM293 cells assessed as inhibition calcium influx by FLIPR assay; format: functional, cell-based, HEK293
T1 sequence (O14842 whole entry): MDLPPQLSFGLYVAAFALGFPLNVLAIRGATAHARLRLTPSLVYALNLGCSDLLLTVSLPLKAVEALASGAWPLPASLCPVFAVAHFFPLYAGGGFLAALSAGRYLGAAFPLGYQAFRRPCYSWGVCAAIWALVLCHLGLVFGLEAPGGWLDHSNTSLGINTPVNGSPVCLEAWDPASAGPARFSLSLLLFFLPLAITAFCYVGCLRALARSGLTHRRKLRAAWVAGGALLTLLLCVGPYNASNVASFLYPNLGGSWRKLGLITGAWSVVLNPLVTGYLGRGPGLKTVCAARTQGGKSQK

[2] = target: T1, Free fatty acid receptor 1; experiment: Agonist activity at FFAR1 expressed in HEK-EM293 cells assessed as calcium influx by FLIPR assay; format: functional, cell-based, HEK293; settings: for Activity: HEK293
[3] = target: T1, Free fatty acid receptor 1; experiment: Activity at FFAR1 expressed in HEK-EM293 cells assessed as calcium influx relative to GW-9508 by FLIPR assay; format: functional, cell-based; design: concentration or dose not given beside the values; settings: HEK293
[4] = Antagonist activity at TRH receptor 1 expressed in HEK-EM293 cells assessed as inhibition of thyrotropin-releasing hormone-stimulated calcium influx at 30 uM by FLIPR assay; format: functional; settings: HEK293
Outline: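 HEK-EM 293 cells stably expressing TRH-R1, grown with 200 µg/mL hygromycin and loaded with Calcium4. Pre-incubated with compound, up to 30 µM, then stimulated with TRH. Inhibition of the FLIPR calcium response measured.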

[5] = target: T1, Free fatty acid receptor 1; experiment: Antagonist activity at FFAR1 expressed in HEK-EM293 cells assessed as linoleic acid-stimulated calcium influx after 30 mins by FLIPR assay; format: functional, cell-based; settings: HEK293
[6] = target: Free fatty acid receptor 1 (Homo sapiens, UniProt O14842, L186F); experiment: Activity at FFAR1 L186F mutant expressed in HEK-EM293 cells assessed as calcium influx by FLIPR assay; format: functional, cell-based, HEK293
Sequence of Free fatty acid receptor 1 (Homo sapiens, UniProt O14842, L186F) (O14842 whole entry L186F): as the sequence (O14842 whole entry) above, with L186F counted along it
Outline: (§1)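 Mutant or wild-type FFAR1 cDNA transiently transfected (lipofectamine LTX/PLUS) into HEK-EM 293 cells. Cells seeded at 60 000/well one day before, then loaded with Calcium4 dye in HEPES (20 mM)-buffered HBSS. Intracellular calcium flux read by FLIPR after agonist addition; EC50 from concentration-response curves.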

[7] = target: Free fatty acid receptor 1 (Homo sapiens, UniProt O14842, H137F); experiment: Activity at FFAR1 H137F mutant expressed in HEK-EM293 cells assessed as calcium influx by FLIPR assay; format: functional, cell-based, HEK293; outline: as §1
Sequence of Free fatty acid receptor 1 (Homo sapiens, UniProt O14842, H137F) (O14842 whole entry H137F): as the sequence (O14842 whole entry) above, with H137F counted along it

[8] = target: Free fatty acid receptor 1 (Homo sapiens, UniProt O14842, H86F); experiment: Activity at FFAR1 H86F mutant expressed in HEK-EM293 cells assessed as calcium influx by FLIPR assay; format: functional, cell-based, HEK293; outline: as §1
Sequence of Free fatty acid receptor 1 (Homo sapiens, UniProt O14842, H86F) (O14842 whole entry H86F): as the sequence (O14842 whole entry) above, with H86F counted along it

[9] = target: T1, Free fatty acid receptor 1; experiment: Activity at FFAR1 expressed in HEK-EM293 cells assessed as calcium influx by FLIPR assay; format: functional, cell-based, HEK293
[10] = target: Free fatty acid receptor 1 (Homo sapiens, UniProt O14842, R183A); experiment: Activity at FFAR1 R183A mutant expressed in HEK-EM293 cells assessed as calcium influx by FLIPR assay; format: functional, cell-based, HEK293; outline: as §1
Sequence of Free fatty acid receptor 1 (Homo sapiens, UniProt O14842, R183A) (O14842 whole entry R183A): as the sequence (O14842 whole entry) above, with R183A counted along it

[11] = target: Free fatty acid receptor 1 (Homo sapiens, UniProt O14842, N244A); experiment: Activity at FFAR1 N244A mutant expressed in HEK-EM293 cells assessed as calcium influx by FLIPR assay; format: functional, cell-based, HEK293; outline: as §1
Sequence of Free fatty acid receptor 1 (Homo sapiens, UniProt O14842, N244A) (O14842 whole entry N244A): as the sequence (O14842 whole entry) above, with N244A counted along it

Structure (SMILES) | EC50 [2] [µM] | Activity [3] [%] | Activity [2] | other results
O=C(Nc1ccccc1)c1cccc(Oc2ccc([N+](=O)[O-])cc2)c1 | – | – | – | IC50 [1]: 5.3 µM
O=C(c1ccccc1)c1ccc(NC(=O)c2ccccc2C(=O)O)cc1 | – | – | inactive | –
COc1ccc(CSc2nnc(SCc3ccc(C(=O)O)cc3)s2)cc1 | 15.1 | 40 | – | –
O=C(O)c1cccc(NCc2cccc(OCc3ccccc3)c2)c1 | 8.2 | 52 | – | –
COc1ccc(CNC(=O)[C@H](C)c2ccc([N+](=O)[O-])cc2)cc1 | – | – | inactive | –
O=C(Nc1ccc(OCc2ccccc2)cc1)c1cccc([N+](=O)[O-])c1 | – | – | inactive | –
O=C(NCc1cccc(Oc2ccccc2)c1)c1ccc([N+](=O)[O-])cc1 | – | – | – | inhibition at 30 µM [4]: 30%; IC50 [1]: 2.8 µM; Activity [5]: Active
C=CCOc1ccc(CNc2cccc(C(=O)O)c2)cc1 | 14.5 | 49 | – | –
O=C(O)c1ccc(NC(=O)c2ccc(C(=O)c3ccccc3)cc2)cc1 | 16.1 | 56 | – | –
COc1ccc(CNC(=O)/C=C\c2ccc([N+](=O)[O-])cc2)cc1 | – | – | inactive | –
COC(=O)CSc1nnc(SCc2ccccc2)s1 | 16.7 | 41 | – | –
O=C(O)c1ccc(NCc2ccc3c(c2)OCO3)cc1 | 24.6 | 50 | – | –

Continued, in another order:

EC50 [2] [µM] | Activity [3] [%] | Activity [2] | Structure (SMILES) | other results
19 | 43 | – | O=C(O)CCCN1C(=O)/C(=C\c2cccs2)SC1=S | –
– | – | Active | O=C(O)CCCN1C(=O)/C(=C\c2ccc3c(c2)OCO3)SC1=S | –
16.8 | 44 | – | O=C(O)CCCN1C(=O)/C(=C\c2ccco2)SC1=S | –
12.2 | 100 | – | O=C(O)CCCCCN1C(=O)/C(=C\c2cccc3ccccc23)SC1=S | –
22.6 | 26 | – | O=C(O)CCCN1C(=O)/C(=C\c2ccc(F)cc2)SC1=S | –
– | – | inactive | O=C(O)CCN1C(=O)/C(=C\c2ccncc2)SC1=S | –
– | – | inactive | O=C(O)CCN1C(=O)/C(=C\c2c[nH]c3ccccc23)SC1=S | –
– | – | inactive | O=C(O)CCN1C(=O)/C(=C\c2cccc3ccccc23)SC1=S | –
7.6 | 59 | – | O=C(O)CCCCCN1C(=O)/C(=C\c2cccs2)SC1=S | EC50 [6]: 3200 nM; EC50 [7]: 7.8 µM; EC50 [8]: > 10 µM; EC50 [9]: 6.6 µM; EC50 [10]: > 30 µM; EC50 [11]: > 30 µM
3.6 | 100 | – | O=C(O)CSc1nnc(SCc2cccc3ccccc23)s1 | EC50 [6]: 970 nM; EC50 [7]: 4.3 µM; EC50 [8]: ≥ 100 µM; EC50 [9]: 1.8 µM; EC50 [10]: ≥ 100 µM; EC50 [11]: ≥ 100 µM
